Counter-ions that a name gives are not always drawn.
What was measured:
[1] = target: human serum albumin (HSA) Site I (Homo sapiens, UniProt P02768); assay: Displacement of the Site I-selective fluorescent probe DNSA from HSA; type: binding; details: for Site I binding (DNSA displacement), result in words: 10 µM HSA, 20 µM DNSA, pH 7.4, 25°C, numeric EC50 values only in Figures 4-6; for fluorescence of the site I probe, DNSA: at higher concentrations of ligand
Procedure, shortened: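 Fatty acid- and globulin-free HSA in 0.1 M potassium phosphate, pH 7.4, with DNSA probe and increasing ligand concentrations (DMSO stocks; final DMSO <0.8% v/v; DMSO-only controls). Fluorescence read after 5 min at 25°C, ex 350/em 460 nm. Triplicates, each averaging six readings, as % of control.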

[2] = tested on: HSA; details: cited from earlier work
[3] = tested on: HSA; details: cited from earlier work; remark: listed apart in the source
[4] = tested on: human serum albumin; details: HSA binding, previously published; cited from earlier work

Chain of human serum albumin (HSA) Site I (P02768 25-609): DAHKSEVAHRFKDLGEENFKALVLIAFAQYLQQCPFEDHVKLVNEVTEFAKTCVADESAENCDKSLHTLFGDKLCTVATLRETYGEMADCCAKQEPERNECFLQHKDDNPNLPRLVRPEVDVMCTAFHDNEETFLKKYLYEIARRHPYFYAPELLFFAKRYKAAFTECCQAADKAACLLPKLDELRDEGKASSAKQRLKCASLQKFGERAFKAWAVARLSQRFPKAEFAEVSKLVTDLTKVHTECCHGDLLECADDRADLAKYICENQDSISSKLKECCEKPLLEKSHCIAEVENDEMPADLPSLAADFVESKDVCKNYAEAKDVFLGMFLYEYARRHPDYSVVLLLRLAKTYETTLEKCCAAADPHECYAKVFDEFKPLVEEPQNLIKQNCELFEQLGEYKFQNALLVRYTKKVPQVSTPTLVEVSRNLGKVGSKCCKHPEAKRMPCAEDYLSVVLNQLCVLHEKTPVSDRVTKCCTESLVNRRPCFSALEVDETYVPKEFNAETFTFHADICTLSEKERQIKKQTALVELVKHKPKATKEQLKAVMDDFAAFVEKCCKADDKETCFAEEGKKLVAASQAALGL

Row | Compound | Site I binding (DNSA displacement), result in words [1] | binding to Site II [2] | binding to Sudlow Site I [2] | further results
1 | Oc1ccc(-c2ccc(Cl)cc2)cc1 [4’-OH-PCB 3] | significant binding | – | – | –
2 | Oc1ccc(-c2cc(Cl)ccc2Cl)cc1 [4’-OH-PCB 9] | no significant binding | – | – | –
3 | O=S(=O)(O)Oc1ccc(-c2ccc(Cl)cc2)cc1 [4’-PCB 3 sulfate] | significant binding | – | – | –
4 | O=S(=O)(O)Oc1ccc(-c2ccc(Cl)c(Cl)c2)cc1 [4’-PCB 12 sulfate] | no significant binding | – | – | –
5 | O=S(=O)(O)Oc1ccc(-c2ccc(Cl)c(Cl)c2)c(Cl)c1 [4’-PCB 33 sulfate] | – | – | – | fluorescence of the site I probe, DNSA [1]: increased
6 | O=S(=O)(O)Oc1ccc(-c2ccc(Cl)c(Cl)c2)cc1Cl [4’-PCB 35 sulfate] | lack of interaction | – | – | fluorescence of the site I probe, DNSA [1]: increased
7 | Clc1ccc(-c2cc(Cl)c(Cl)cc2Cl)cc1Cl [PCB 118] | – | no binding | bound with high affinity | –
8 | Clc1cc(Cl)c(-c2cc(Cl)c(Cl)cc2Cl)cc1Cl [PCB 153] | – | no binding | bound with high affinity | HSA binding site [3]: bound to a single site of HSA, Sudlow Site II
9 | Clc1ccc(-c2cc(Cl)c(Cl)c(Cl)c2)cc1Cl [compound 126] | – | no binding | bound with high affinity | –
10 | O=C(O)c1ccccc1Nc1cccc(C(F)(F)F)c1 [flufenamic acid] | – | – | – | Ka [4]: 156000 M⁻¹

From article PMC4883002 (Environmental science & technology, 2016)
